Series [1] has as its system Hepatitis C virus. Kind of series: Antiviral activity against Hepatitis C virus subtype 1b Con1 infected in human HuH7 cells after 3 days by luciferase reporter gene assay. The class given is functional, organism-based, Hepacivirus hominis. The following applies: Con1, Huh-7, 72 h. The gist of the method: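 Huh7-derived 2209-23 cells stably carrying a GT 1b Con1 subgenomic replicon encoding Renilla luciferase, incubated with compound for 3 days. The EC50 is the concentration that reduces reporter luciferase activity by 50% versus untreated controls. Values are reported as mean ± SD over repeated experiments, with the number of experiments differing by compound.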
(In general: A reporter such as luciferase makes a cellular process visible.)

The nature of series [2]: Cytotoxicity against human HuH7 cells. The class given is cell-based, Huh-7. The gist of the method: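 Viability of the stable GT 1b Con1 replicon cells was measured by MTT or WST-1 assay to give CC50, the 50% cytotoxic concentration. The number of experiments matched the EC50 determinations, and values are reported as mean ± SD.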
Series [3] concerns Hepatitis C virus. Description: Antiviral activity against HCV infected in human assessed as log reduction in viral load at 4500 […] BID. The class given is functional, Hepacivirus hominis.
Series [4] relates to Hepatitis C virus. Description: Antiviral activity against HCV subtype 1b infected in human HuH7 cells assessed as number of resistant colonies formed at 10 times EC50 after 3 weeks. The class given is functional, Hepacivirus hominis, genotype 1b, Huh-7. A digest of the protocol: (§1)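 Huh7 cells stably carrying a GT 1b subgenomic neoR replicon, seeded at 1 × 10^5 cells/well with 0.5 mg/ml G418, were exposed to one or two inhibitors at multiples of EC50 (from the 3-day Con1 2209-23 luciferase assay). Medium was changed twice weekly, with a 1:4 split at ~95% confluence. After 3 weeks, cells were formaldehyde-fixed and crystal violet-stained, and colonies were counted.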

Series [5] concerns Hepatitis C virus. Description: Antiviral activity against HCV infected in human assessed as log reduction in viral load measured on day 4 postdose. Format: functional, Hepacivirus hominis.
Series [6] deals with Hepatitis C virus. Kind of series: Antiviral activity against HCV subtype 1b infected in human HuH7 cells assessed as number of resistant colonies formed at 15 times EC50 after 3 weeks. The class given is functional, Hepacivirus hominis, genotype 1b, Huh-7. The gist of the method:
as §1

In series [7] the test system is Hepatitis C virus. Description: Antiviral activity against HCV genotype 1 infected in human assessed as log reduction in viral load at 750 mg administered every 8 hrs for 14 days.
Series [8] concerns Hepatitis C virus. Description: Antiviral activity against HCV infected in human assessed as log reduction in viral load at 800 […] SID. The class given is functional, Hepacivirus hominis.

SMILES strings stand for the structures. Where only a bound is given, the exact number is not on record here.

The EC50 is the concentration that produces a half-maximal response. The low end stands for greater potency, the high end for weaker potency. The CC50 is the concentration that lowers cell viability or growth by half. As for `C[C@@]1(F)[C@H](O)[C@@H](CO)O[C@H]1n1ccc(N)nc1=O`, the EC50 with Hepatitis C virus [1] turned out to be 610 nM. Further, in series [2], the cytotoxic concentration (CC50) is greater than 100000 nM.
Taken in the same sequence, the figures for `C[C@@]1(O)[C@H](O)[C@@H](CO)O[C@H]1n1ccc(N)nc1=O` were 1230 nM and greater than 100000 nM.
For `[N-]=[N+]=N[C@]1(CO)O[C@@H](n2ccc(N)nc2=O)[C@H](O)[C@@H]1O` [4'-AZIDOCYTIDINE], in that order: 1280 nM and greater than 100000 nM.
Regarding `CC(C)C(=O)OC[C@@]1(N=[N+]=[N-])O[C@@H](n2ccc(N)nc2=O)[C@H](OC(=O)C(C)C)[C@@H]1OC(=O)C(C)C` [BALAPIRAVIR], the FC in the series with Hepatitis C virus [3] stood at 3.7.
In the case of `CNC(=O)c1c(-c2ccc(F)cc2)oc2cc(N(CCO)S(C)(=O)=O)c(C3CC3)cc12` [NESBUVIR], the Activity is recorded as 60 with Hepatitis C virus [4] and 36 with Hepatitis C virus [6]. The FC in the series on Hepatitis C virus [5] was found to be 1.4. In addition, the midpoint of the response in the series on Hepatitis C virus [1], the EC50, lay at 17 nM. Further, the CC50 in series [2] is greater than 100000 nM.
On to `CCC[C@H](NC(=O)[C@@H]1[C@H]2CCC[C@H]2CN1C(=O)[C@@H](NC(=O)[C@@H](NC(=O)c1cnccn1)C1CCCCC1)C(C)(C)C)C(=O)C(=O)NC1CC1` [TELAPREVIR], for which, in the series on Hepatitis C virus [1], the EC50 was found to be 560 nM. Besides, the Activity in the series with Hepatitis C virus [7] was greater than 4 log10IU/ml; in the series with Hepatitis C virus [6], 93. Also, the CC50 in series [2] worked out at 26700 nM.
For the compound `CC(C)[C@H](N)C(=O)O[C@@H]1[C@@H](CO)O[C@@H](n2ccc(N)nc2=O)[C@]1(C)O` [VALOPICITABINE], the FC in the series on Hepatitis C virus [8] is reported as 1.2.

The record behind these values is ChEMBL document CHEMBL1255315, “The hepatitis C virus replicon presents a higher barrier to resistance to nucleoside analogs than to nonnucleoside polymerase or protease inhibitors” (Antimicrob Agents Chemother, 2008).
